# High-throughput results (PubChem BioAssay)
# pPAFAH inh – inhibitors of human plasma PAF acetylhydrolase (pPAFAH); Q13093; recombinant pPAFAH, FP-rhodamine probe fluorescence polarization; inhibition, % at 3.39 µM; hit rate 1.5% among 330,000; AID 463082;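 active means inhibition above the mean inhibition across the screen plus 3 SD, cut at about 25% in these data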;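 further: inhibitors block binding of the rhodamine activity-based probe so polarization drops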
# PAFAH1B2 FP inh – PAFAH1B2 (human) inhibition; P68402; recombinant PAFAH1B2, FP-rhodamine activity probe, fluorescence polarization; inhibition, % at 3.39 µM; hit rate 1.2% among 340,000;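 active means inhibition above the mean of all tested compounds plus 3 SD, cut at about 24% in these data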
# Apaf1 inhib – blocks human Apaf-1 apoptosome activity. O14727. reconstituted apoptosome caspase-3 activity, DEVD-Rh110 fluorescence. inhibition, % at 20 µM. hit rate 0.71% among 330,000. AID 489030; active means inhibition of at least 40% at 20 µM
# Target sequence (O14727 whole entry, looked up): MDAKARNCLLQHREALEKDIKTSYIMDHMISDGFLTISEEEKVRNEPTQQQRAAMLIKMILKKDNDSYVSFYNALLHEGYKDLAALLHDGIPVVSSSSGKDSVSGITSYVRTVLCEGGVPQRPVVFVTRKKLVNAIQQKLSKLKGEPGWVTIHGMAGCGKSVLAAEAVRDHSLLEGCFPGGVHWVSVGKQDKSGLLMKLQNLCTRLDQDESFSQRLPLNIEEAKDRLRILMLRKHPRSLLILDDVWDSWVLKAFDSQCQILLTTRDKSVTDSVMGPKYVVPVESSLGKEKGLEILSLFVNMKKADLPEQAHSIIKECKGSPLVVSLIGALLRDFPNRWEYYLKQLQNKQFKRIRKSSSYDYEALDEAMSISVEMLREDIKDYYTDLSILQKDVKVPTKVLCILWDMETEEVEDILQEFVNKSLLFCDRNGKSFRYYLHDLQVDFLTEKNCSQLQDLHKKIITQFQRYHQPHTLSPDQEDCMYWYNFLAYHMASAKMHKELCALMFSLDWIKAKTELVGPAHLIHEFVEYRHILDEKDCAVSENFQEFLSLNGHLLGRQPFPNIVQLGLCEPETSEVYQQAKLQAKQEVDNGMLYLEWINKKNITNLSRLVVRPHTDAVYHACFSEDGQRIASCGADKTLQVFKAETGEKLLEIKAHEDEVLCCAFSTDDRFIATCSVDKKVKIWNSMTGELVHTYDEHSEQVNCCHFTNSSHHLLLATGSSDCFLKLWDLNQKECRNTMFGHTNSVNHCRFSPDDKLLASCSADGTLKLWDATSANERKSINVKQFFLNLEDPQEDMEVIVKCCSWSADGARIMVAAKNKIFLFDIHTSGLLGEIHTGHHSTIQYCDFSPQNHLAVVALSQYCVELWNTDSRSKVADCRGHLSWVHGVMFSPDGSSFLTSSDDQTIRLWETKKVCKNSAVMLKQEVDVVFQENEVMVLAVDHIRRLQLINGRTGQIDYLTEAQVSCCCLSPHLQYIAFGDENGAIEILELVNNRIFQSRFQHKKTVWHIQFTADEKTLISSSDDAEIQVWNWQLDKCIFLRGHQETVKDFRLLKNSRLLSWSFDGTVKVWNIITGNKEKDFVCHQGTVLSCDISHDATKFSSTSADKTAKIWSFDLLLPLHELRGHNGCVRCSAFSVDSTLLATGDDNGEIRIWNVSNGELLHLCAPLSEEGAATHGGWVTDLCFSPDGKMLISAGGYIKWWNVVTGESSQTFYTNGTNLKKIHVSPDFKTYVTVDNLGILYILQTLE
#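 Material: reconstituted apoptosome with Apaf-1, cytochrome c, caspase-9, procaspase-3, dATP / Buffer or medium: pH 7.5 Hepes buffer with CHAPS, BSA, DTT / Also added: cytochrome c with DEVD-Rh110 / Schedule: compound with Apaf-1, dATP, procaspase-3 30 min, then 50 min reaction, room temperature / Technique: rhodamine 110 fluorescence at Ex 480/Em 540 nm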
# PAFAH1B3 inh – inhibitors of human PAFAH1B3; recombinant PAFAH1B3, FP-rhodamine probe, fluorescence polarization; AID 492972; inhibition, % at 3.39 µM; hit rate 0.28% among 340,000; Q15102;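 active means inhibition above the screen-wide average of all tested compounds plus 3 SD, cut at about 25% in these data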
# PAFAH2 inh – inhibitors of human PAFAH2. Q99487. hit rate 0.99% among 340,000. inhibition, % at 3.39 µM. AID 492956. recombinant PAFAH2, FP-rhodamine activity probe, fluorescence polarization;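 active means inhibition above the mean over all tested compounds plus 3 SD, cut at about 30% in these data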;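 further: inhibitors block probe labeling of enzyme so polarization drops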
# PREPL inh – inhibitors of human prolyl oligopeptidase-like enzyme PREPL. Q4J6C6. recombinant PREPL, fluorescence polarization activity-based probe. inhibition, % at 5.96 µM. hit rate 0.68% among 320,000. AID 2751; in the data active means inhibition above about 43%
# PAFAH2 FP conf – confirmation of human PAFAH2 inhibitors; hit rate 65% among 2,300; recombinant PAFAH2, FP-rhodamine activity probe, fluorescence polarization; AID 493030; shares compounds with PAFAH2 inh; inhibition, % at 3.39 µM;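 active means mean inhibition over three repeats above a set limit taken from the earlier primary screen, cut at about 30% in these data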;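 further: inhibitor blocks binding of rhodamine activity probe so polarization falls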
# Hits are given with their value; . = inactive; / = no result given. Only some compounds are listed: those with a hit (about 3.5% of all), similar ones and a draw of the others.
SMILES,pPAFAH inh,PAFAH1B2 FP inh,Apaf1 inhib,PAFAH1B3 inh,PAFAH2 inh,PREPL inh,PAFAH2 FP conf
O=C(Nc1ccc(OC(F)(F)F)cc1)C1CC(=O)N(Cc2ccco2)C1 (centres undefined),.,.,.,.,.,.,/
CN(C)CCCn1c(SCC(=O)Nc2sc3c(c2C#N)CCCC3)nnc1-c1ccncc1,.,.,.,.,.,.,/
CC(C)CCNC(=O)COC(=O)c1cc(Br)c(Br)s1,.,.,.,.,32,.,.
O=C(COC(=O)c1cccc(S(=O)(=O)N2CCCCCC2)c1)Nc1ccccc1,/,.,.,.,66,/,60
CC(CCCC(C)(C)O)NC(=O)c1ccc2oc(CCc3ccccc3)nc2c1 (centres undefined),.,.,.,.,.,.,/
COc1ccc(C(=O)CSc2nc(C)cc(C)n2)cc1C,.,.,.,.,42,.,.
COc1cccc(C(=O)COC(=O)c2ccc(NC(C)=O)cc2)c1,.,.,.,.,37,.,32
Clc1ccc(/C=N/c2c(-c3ccco3)nc3ccccn23)cc1,.,.,.,.,.,.,/
CC1(C)NC(=O)N(CC(=O)OCC(=O)Nc2c(Br)cc([N+](=O)[O-])cc2Br)C1=O,/,.,/,.,.,/,/
CC1CCN(C(=S)Nc2ccc(F)cc2)CC1,.,.,.,.,.,.,/
C/C(N)=C(/C#N)C(=O)COC(=O)CCSc1ccccc1Cl,.,.,.,.,.,.,/
Cc1nc(C)c(-c2csc(Nc3cccc(O)c3)n2)s1,.,.,.,.,.,.,/
O=C(O)CCc1[nH]c2ccccc2c1Sc1ccccc1,.,.,.,.,31,.,.
CCOC(=O)c1ccc(N=Nc2c(C)[nH]n(-c3ccccc3)c2=O)cc1,.,.,.,.,.,.,/
COc1ccc(NC(=O)COC(=O)c2cccc(S(=O)(=O)N(C)C)c2)cc1,/,.,/,.,41,/,.
CCOc1cc(C(=O)OCC(=O)Nc2ccc(F)cc2Cl)ccc1OCC(=O)N1CCOCC1,/,.,.,.,76,/,71
CC(=O)Oc1ccccc1/C=C/c1nc2ccccc2c(=O)o1,.,.,.,.,86,.,70
COc1cccc(-c2nc3ccccc3c(=O)o2)c1,.,.,.,.,68,.,73
COCCCNC(=O)Cc1c(C)c2c(cc(C)c3c(C(C)(C)C)coc32)oc1=O,.,.,.,.,33,.,.
CCCN(CC(=O)Nc1ccccc1C)C(=O)/C=C/c1ccc(OCC)c(OC)c1,.,.,.,.,.,.,/
Cc1ccc(C(=O)OCC(=O)NC2CCCC2)cc1,.,.,.,.,82,.,76
CC1CCc2sc(C(=O)OCC(=O)NC(C)C)cc2C1 (centres undefined),.,.,.,.,31,.,.
COc1cccc(/C=C/C(=O)OCC(=O)Nc2cc(S(=O)(=O)N3CCOCC3)ccc2C)c1,.,.,.,.,55,.,42
Cc1cccc(NC(=O)COC(=O)c2cc(C)oc2C)c1,.,.,.,.,75,.,79
O=c1oc(-c2ccccc2)nc2sc3c(c12)CCC3,.,.,.,.,72,.,74
SMILES,pPAFAH inh,PAFAH1B2 FP inh,Apaf1 inhib,PAFAH1B3 inh,PAFAH2 inh,PREPL inh,PAFAH2 FP conf
O=Nc1c2cc3ccccc3[nH]c-2c2ccccc12,/,.,/,.,.,/,/
CC(C)Cc1csc(NC(=O)c2ccc(F)cc2)c1C(=O)O,.,.,.,.,37,.,.
CC(/C=C1\N=C(SCc2ccccc2Cl)SC1=O)=C\c1ccccc1,.,.,.,.,46,.,45
COc1nsnc1NS(=O)(=O)c1ccc(NC(=S)NC(=O)c2cccnc2)cc1,.,/,.,/,/,.,/
Cc1cccc(C)c1NC(=O)COC(=O)c1ccc(N2CCCC2)c([N+](=O)[O-])c1,.,.,.,.,63,.,59
O=C(CCc1ccccc1)NCC(c1ccco1)N1CCc2ccccc21 (centres undefined),.,.,.,.,.,.,/
O=C(Cn1ccc(NC(=O)OCc2ccccc2)nc1=O)NCCCN1CCCC1=O,.,.,.,.,.,.,/
COc1ccccc1N(C)S(=O)(=O)c1ccc(C(=O)N(C)Cc2ccc(OC(F)F)cc2)cc1,/,.,.,.,.,/,/
CC1=C(C#N)c2nc(N)c(C#N)c(C)c2/C1=C\c1ccc(-c2ccccc2C(=O)O)o1,/,.,/,.,32,/,.
COc1ccc([N+](=O)[O-])cc1NC(=O)C(C)OC(=O)c1cccnc1 (centres undefined),.,.,.,.,.,.,/
c1ccc(CCNc2nc(-c3ccccn3)cs2)cc1,.,.,.,.,.,.,/
CCOc1ncccc1C(=O)OCC(=O)Nc1ccc(C)c(S(=O)(=O)N2CCOCC2)c1,.,.,.,.,75,.,76
Cc1cc(C(=O)OCC(=O)Nc2ccccc2F)c(C)o1,.,.,.,.,39,.,32
CCN(CC)C(=O)[C@H]1C[C@H](CC(=O)NC/C=C(\C)CCC=C(C)C)C(=O)N2CCc3c([nH]c4ccc(Cl)cc34)[C@]12C,.,.,.,.,.,/,/
COc1ccc(NC(=O)Nc2ccc3c(c2)C(=O)N([C@H](C)CO)C[C@H](C)[C@@H](CN(C)C(=O)Nc2ccccc2)O3)cc1,.,.,.,.,.,.,/
O=C(CN1C(=O)S/C(=C\c2ccccc2)C1=O)Nc1cc([N+](=O)[O-])ccc1O,.,.,.,.,57,.,43
CCOC(=O)c1c(NC(=O)CN2C(=O)NC3(CCC(C)CC3)C2=O)sc(C(=O)N(C)C)c1C (centres undefined),.,.,.,.,.,.,/
Cc1ccc(S(=O)(=O)N2CCOCC2)cc1NC(=O)COC(=O)/C=C/c1ccco1,.,.,.,.,46,.,45
Cc1ccc(S(=O)(=O)NCCCCC(NC(=O)OC(C)(C)C)C(=O)O)cc1 (centres undefined) (tested in a mixture with another compound),.,.,.,.,.,.,/
CSCC[C@H](NC(=O)Nc1ccc(Oc2ccccc2)cc1)C(=O)O,.,.,.,.,38,.,.
CC(=O)NCCc1ccc(C(=O)CSc2nnc(C3CC3)n2C2CC2)cc1,.,.,.,.,.,.,/
O=C(COC(=O)c1ccccc1)Nc1cccc(S(=O)(=O)N2CCCCC2)c1,/,.,.,.,40,/,.
Cc1ccc(NC(=O)COC(=O)/C=C/c2ccco2)cc1S(=O)(=O)N(C)C,.,.,.,.,70,.,77
CC(C)(C)c1ccc(OC(=O)N2CCOCC2)cc1,.,.,.,.,30,.,38
COc1ccc(C(=O)OCC(=O)Nc2ccc(N3CCOCC3)cc2)cc1OC,.,.,.,.,.,.,/
COc1ccc(C(=O)Nc2cc(Cl)ccc2OC(=O)c2ccc(OC)cc2)cc1,.,.,.,.,45,.,35
COc1ccc(C(C(=O)NCc2ccccc2)N(C(=O)c2snc(C(N)=O)c2N)C2CCCC2)cc1O (centres undefined),.,.,.,.,.,.,/
O=C(COC(=O)c1ccc(Cl)cc1)NCC1CCCCC1,.,.,.,.,59,.,60
